These results are taken from ChEMBL document CHEMBL2062362, “Bioactive 3,4-seco-Triterpenoids from the Fruits of Acanthopanax sessiliflorus” (J Nat Prod, 2012).

One data set has as its system HCT-116. Kind of data set: Cytotoxicity against human HCT116 cells by MTT assay. The data set is classed as functional, cell-based.
A further data set relates to MCF7. Kind of data set: Cytotoxicity against human MCF7 cells by MTT assay. The data set is classed as functional, cell-based.
The test system of another data set is SK-BR-3. Kind of data set: Cytotoxicity against human SKBR3 cells by MTT assay. The data set is classed as functional, cell-based.
For the next data set, the system named is SK-OV-3. Kind of data set: Cytotoxicity against human SKOV3 cells by MTT assay. Format: functional, cell-based.
The subject of a further data set is HeLa. Kind of data set: Cytotoxicity against human HeLa cells by MTT assay. Format: functional, cell-based.
For the next data set, the system named is HepG2. Kind of data set: Cytotoxicity against human HepG2 cells by MTT assay. Format: functional, cell-based.
The test system of the next data set is SK-MEL-5. Kind of data set: Cytotoxicity against human SK-MEL-5 cells by MTT assay. Format: functional, cell-based.
The test system of a further data set is RAW264.7. Kind of data set: Antiinflammatory activity in mouse RAW264.7 cells assessed as inhibition of LPS-stimulated NO production pretreated for 30 mins before LPS challenge measured after 24 hrs by Griess reagent.
Data set [1] can be described thus: Cytotoxicity against mouse RAW264.7 cells assessed as cell viability after 24 hrs by MTT assay. Further details: concentration or dose not given beside the values. Format: cell-based. Conditions: read-out: Activity. The method, boiled down: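 The same LPS-stimulated RAW 264.7 cultures (1 × 10⁴ cells/well) were pretreated with samples for 30 min, then given LPS at 1 μg/mL for 24 h. Viability was assessed by MTT reduction and expressed as a percentage of the LPS-only group. Data are means ± SD of three independent experiments.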

With `C=C(C)[C@@H]1C[C@H](O)[C@]2(C(=O)O)CC[C@]3(C)[C@H](C[C@H]4OC(=O)C[C@@H](O)[C@]5(C)[C@@H]4[C@@]3(C)CC[C@H]5C(=C)C)[C@@H]12`, the IC50 with HCT-116, in the data set with MCF7, in the data set with SK-BR-3, in the data set with SK-OV-3, in the data set with HeLa and in the data set with HepG2 was greater than 10 µM in each case. Further, the IC50 is greater than 10 µM in the data set on SK-MEL-5 and greater than 50 µM in the data set on RAW264.7.
Consider `C=C(C)[C@@H]1C[C@H](O)[C@]2(C(=O)O)CC[C@]3(C)[C@H](C[C@@H](O)[C@@H]4[C@@]5(C)[C@@H](CC(=O)O)OC(C)(C)[C@@H]5CC[C@]43C)[C@@H]12`, for which the IC50 with HCT-116, in the data set with MCF7, with SK-BR-3, in the data set with SK-OV-3, in the data set on HeLa and with HepG2 was greater than 10 µM in each case. In addition, the results for the IC50 with SK-MEL-5 and in the data set with RAW264.7 were greater than 10 µM and greater than 50 µM, respectively.
As to `C=C(C)[C@@H]1CC[C@]2(C(=O)O[C@@H]3O[C@H](CO[C@@H]4O[C@H](CO)[C@@H](O)[C@H](O)[C@H]4O)[C@@H](O)[C@H](O)[C@H]3O)CC[C@]3(C)[C@H](C[C@H]4OC(=O)C[C@@H](O)[C@]5(C)[C@@H]4[C@@]3(C)CC[C@H]5C(=C)C)[C@@H]12`, the IC50 in the data set with HCT-116, in the data set with MCF7, with SK-BR-3, with SK-OV-3, in the data set with HeLa and in the data set on HepG2 was greater than 10 µM throughout. For the same compound, the IC50 is greater than 10 µM in the data set with SK-MEL-5 and greater than 50 µM in the data set on RAW264.7.
Regarding `C=C(C)[C@@H]1C[C@H](O)[C@]2(C(=O)O[C@@H]3O[C@H](CO[C@@H]4O[C@H](CO)[C@@H](O[C@@H]5O[C@@H](C)[C@H](O)[C@@H](O)[C@H]5O)[C@H](O)[C@H]4O)[C@@H](O)[C@H](O)[C@H]3O)CC[C@]3(C)[C@H](C[C@H]4OC(=O)C[C@@H](O)[C@]5(C)[C@@H]4[C@@]3(C)CC[C@H]5C(=C)C)[C@@H]12`, the IC50 in the data set with HCT-116, with MCF7, in the data set with SK-BR-3, with SK-OV-3, in the data set on HeLa and with HepG2 was greater than 10 µM throughout. The figures for the IC50 in the data set on SK-MEL-5 and in the data set with RAW264.7 were greater than 10 µM and greater than 50 µM, respectively.
Regarding `C=C(C)[C@@H]1CC[C@]2(C(=O)O)CC[C@]3(C)[C@H](C[C@@H](O)[C@@H]4[C@@]5(C)[C@@H](CC(=O)OC)OC(C)(C)[C@@H]5CC[C@]43C)[C@@H]12` [ACANTHOSESSILIGENIN II], the viability at 24 h in [1] was 91.1%. In addition, the IC50 with HCT-116, with MCF7, in the data set with SK-BR-3, in the data set with SK-OV-3, in the data set with HeLa and with HepG2 was greater than 10 µM in each case. For the same compound, the IC50 was greater than 10 µM in the data set on SK-MEL-5 and 47 µM with RAW264.7.
For the compound `C=C(C)[C@@H]1C[C@H](O)[C@]2(C(=O)O)CC[C@]3(C)[C@H](CC[C@@H]4[C@@](C)(CCC(=O)OC)[C@H](C(=C)C)CC[C@]43C)[C@@H]12` [ACANTHOSESSILIGENIN I], in [1], the viability at 24 h was 88.8%. In addition, the IC50 in the data set with HCT-116, with MCF7, in the data set on SK-BR-3, in the data set on SK-OV-3, in the data set with HeLa and in the data set on HepG2 was greater than 10 µM each time. Moreover, the IC50 is greater than 10 µM in the data set with SK-MEL-5 and 11.3 µM in the data set with RAW264.7.
Turning to `C=C(C)[C@@H]1CC[C@]2(C(=O)O[C@@H]3O[C@H](CO)[C@@H](O)[C@H](O)[C@H]3O)CC[C@]3(C)[C@H](CC[C@@H]4[C@@](C)(CCC(=O)O)[C@H](C(=C)C)CC[C@]43C)[C@@H]12` [ACANTHOSESSILIOSIDE A], the viability at 24 h in data set [1] was found to be 93.5%. Further, the 50% inhibitory concentration (IC50) in the data set with HCT-116, in the data set with MCF7, with SK-BR-3, with SK-OV-3, in the data set on HeLa and in the data set with HepG2 was greater than 10 µM throughout. The IC50 in the data set on SK-MEL-5 is greater than 10 µM; with RAW264.7 it was 18.3 µM.
As to `C=C(C)[C@@H]1CC[C@]2(C(=O)O[C@@H]3O[C@H](CO)[C@@H](O)[C@H](O)[C@H]3O)CC[C@]3(C)[C@H](C[C@@H](O)[C@@H]4[C@@]5(C)[C@@H](CC(=O)OC)OC(C)(C)[C@@H]5CC[C@]43C)[C@@H]12` [ACANTHOSESSILIOSIDE B], the viability at 24 h in [1] was determined as 93%. For the same compound, the IC50 in the data set on HCT-116, in the data set on MCF7, in the data set with SK-BR-3, with SK-OV-3, with HeLa and with HepG2 was greater than 10 µM each time. Also, the IC50 in the data set on SK-MEL-5 was greater than 10 µM; with RAW264.7, 20.6 µM.
`C=C(C)[C@@H]1C[C@H](O)[C@]2(C(=O)O[C@@H]3O[C@H](CO)[C@@H](O)[C@H](O)[C@H]3O)CC[C@]3(C)[C@H](C[C@@H](O)[C@@H]4[C@@]5(C)[C@@H](CC(=O)OC)OC(C)(C)[C@@H]5CC[C@]43C)[C@@H]12` [ACANTHOSESSILIOSIDE C]: the IC50 in the data set on HCT-116, in the data set with MCF7, with SK-BR-3, in the data set with SK-OV-3, in the data set on HeLa and in the data set on HepG2 was greater than 10 µM throughout. Further, the IC50 was greater than 10 µM with SK-MEL-5 and greater than 50 µM in the data set with RAW264.7.
In the case of `C=C(C)[C@@H]1CC[C@]2(C(=O)O)CC[C@]3(C)[C@H](CC[C@@H]4[C@@]5(C)[C@@H](CC(=O)O[C@@H]6O[C@H](CO)[C@@H](O)[C@H](O)[C@H]6O)OC(C)(C)[C@@H]5CC[C@]43C)[C@@H]12` [ACANTHOSESSILIOSIDE D], in [1], the viability at 24 h is 95.2%. The IC50 in the data set with HCT-116, in the data set on MCF7, in the data set with SK-BR-3, in the data set on SK-OV-3, in the data set with HeLa and in the data set on HepG2 was greater than 10 µM in each case. Also, the IC50 in the data set on SK-MEL-5 is greater than 10 µM; in the data set on RAW264.7 it was 11.9 µM.
For the compound `C=C(C)[C@@H]1C[C@H](O)[C@]2(C(=O)O[C@@H]3O[C@H](CO)[C@@H](O)[C@H](O)[C@H]3O)CC[C@]3(C)[C@H](CC[C@@H]4[C@@]5(C)[C@@H](CC(=O)O)OC(C)(C)[C@@H]5CC[C@]43C)[C@@H]12` [ACANTHOSESSILIOSIDE E], the IC50 in the data set with HCT-116, in the data set with MCF7, in the data set with SK-BR-3, in the data set on SK-OV-3, in the data set on HeLa and in the data set on HepG2 was greater than 10 µM throughout. Further, the IC50 in the data set on SK-MEL-5 was greater than 10 µM; in the data set on RAW264.7, greater than 50 µM.
For `C=C(C)[C@@H]1C[C@H](O)[C@]2(C(=O)O[C@@H]3O[C@H](CO)[C@@H](O)[C@H](O)[C@H]3O)CC[C@]3(C)[C@H](C[C@H]4OC(=O)C[C@@H](O)[C@]5(C)[C@@H]4[C@@]3(C)CC[C@H]5C(=C)C)[C@@H]12` [ACANTHOSESSILIOSIDE F], the IC50 in the data set on HCT-116, in the data set on MCF7, in the data set on SK-BR-3, in the data set with SK-OV-3, in the data set with HeLa and in the data set with HepG2 was greater than 10 µM throughout. Moreover, the IC50 was greater than 10 µM with SK-MEL-5 and greater than 50 µM in the data set on RAW264.7.
Regarding `C=C(C)[C@@H]1CC[C@]2(C(=O)O[C@@H]3O[C@H](CO[C@@H]4O[C@H](CO)[C@@H](O[C@@H]5O[C@@H](C)[C@H](O)[C@@H](O)[C@H]5O)[C@H](O)[C@H]4O)[C@@H](O)[C@H](O)[C@H]3O)CC[C@]3(C)[C@H](C[C@H]4OC(=O)C[C@@H](O)[C@]5(C)[C@@H]4[C@@]3(C)CC[C@H]5C(=C)C)[C@@H]12` [CHIISANOSIDE], the IC50 is less than 10 µM with HCT-116; less than 10 µM with MCF7; less than 10 µM with SK-BR-3; less than 10 µM in the data set on SK-OV-3; greater than 10 µM in the data set with HeLa; greater than 10 µM in the data set on HepG2. For the same compound, the IC50 in the data set on SK-MEL-5 is less than 10 µM; in the data set on RAW264.7 it was greater than 50 µM.
With `CC(=O)O[C@H]1C(=O)[C@@]2(C)[C@H]([C@H](OC(=O)c3ccccc3)[C@]3(O)C[C@H](OC(=O)[C@H](O)[C@@H](NC(=O)c4ccccc4)c4ccccc4)C(C)=C1C3(C)C)[C@]1(OC(C)=O)CO[C@@H]1C[C@@H]2O` [PACLITAXEL], the IC50 in the data set with HCT-116 was 0.05 µM; with MCF7, 0.9 µM; in the data set on SK-BR-3 it was 0.11 µM; in the data set on SK-OV-3, 0.4 µM; with SK-MEL-5 it was 0.15 µM.
In the case of `N=C(N)NN` [PIMAGEDINE], in data set [1], the viability at 24 h turned out to be 84.6%. For the same compound, the IC50 in the data set with RAW264.7 stood at 6.5 µM.
